Experimental data: ChEMBL document CHEMBL1125346, “Guanidinophenyl-substituted enol lactones as selective, mechanism-based inhibitors of trypsin-like serine proteases” (J Med Chem, 1992)

What was measured:
[1] = biological target: Chymotrypsinogen A (Bos taurus) (UniProt P00766); experiment: Time for which maximum percent inhibition persists was determined against alpha-chymotrypsin (17 nM); type: functional
Summary of the method: (§1)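 Enzyme incubated with excess lactone added from DMSO stock (final 10% DMSO); aliquots over 2 h diluted into substrate: chymotrypsin Suc-AAPF-pNA 315 µM, pH 7.2, 410 nm; t-PA Spectrozyme t-PA 0.2 mM, Tris-imidazole pH 8.4, 405 nm; HNE MeO-Suc-AAPV-pNA 150 µM, pH 7.4, 410 nm; plasmin Ts-GPK-pNA 157.4 µM, pH 7.8, 404 nm; thrombin Ts-GPR-pNA 75 µM, pH 8.0, 408 nm; trypsin Z-VGR-pNA 155 µM, pH 7.2, 404 nm. Activity given relative to a no-lactone control. Some runs used a 10-min substrate-free delay after dilution. ∞ means no recovery over 2 h.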

[2] = biological target: Chymotrypsinogen A (Bos taurus) (UniProt P00766); experiment: Time to reach maximum percent inhibition by the compound was determined against alpha-chymotrypsin (17 nM); type: functional
Summary of the method: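 α-Chymotrypsin with excess lactone (DMSO, 10% final) was sampled over 2 h into Suc-Ala-Ala-Pro-Phe-pNA (315 μM) in 0.2 M phosphate, pH 7.2. Absorbance at 410 nm gave the remaining activity versus a control without lactone. Minutes to maximal inhibition were taken.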

[3] = biological target: Chymotrypsinogen A (Bos taurus) (UniProt P00766); experiment: Maximum percent inhibition by the compound was determined against Chymotrypsinogen (17 nM); summary of the method: as §1
[4] = biological target: T1, Neutrophil elastase (Homo sapiens) (UniProt P08246); experiment: Maximum percent inhibition by the compound was determined against human neutrophil elastase HNE(66 nM); summary of the method: as §1
T1 sequence (whole entry): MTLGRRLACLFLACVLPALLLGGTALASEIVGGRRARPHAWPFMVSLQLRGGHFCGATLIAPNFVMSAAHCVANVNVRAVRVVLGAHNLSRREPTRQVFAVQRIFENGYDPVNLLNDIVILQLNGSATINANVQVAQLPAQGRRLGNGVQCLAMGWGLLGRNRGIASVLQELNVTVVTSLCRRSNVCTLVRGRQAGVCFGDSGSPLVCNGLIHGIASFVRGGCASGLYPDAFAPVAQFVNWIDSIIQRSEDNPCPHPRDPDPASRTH

[5] = biological target: T1, Neutrophil elastase (Homo sapiens); experiment: Time to reach maximum percent inhibition by the compound was determined against human neutrophil elastase HNE(66 nM); type: functional
Summary of the method: (§2)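 HNE was incubated with excess lactone in 10% final DMSO. Aliquots drawn during 2 h went into MeO-Suc-Ala-Ala-Pro-Val-pNA (150 μM) in 0.1 M phosphate, 0.5 M NaCl, pH 7.4, read at 410 nm. Activity was set relative to a lactone-free control, and the time (min) to peak inhibition was noted.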

[6] = biological target: Plasminogen (Homo sapiens) (UniProt P00747); experiment: Time to reach maximum percent inhibition by the compound was determined against plasmin(625 nM); type: functional
Chain of Plasminogen (Homo sapiens) (P00747 97-580 limits assumed): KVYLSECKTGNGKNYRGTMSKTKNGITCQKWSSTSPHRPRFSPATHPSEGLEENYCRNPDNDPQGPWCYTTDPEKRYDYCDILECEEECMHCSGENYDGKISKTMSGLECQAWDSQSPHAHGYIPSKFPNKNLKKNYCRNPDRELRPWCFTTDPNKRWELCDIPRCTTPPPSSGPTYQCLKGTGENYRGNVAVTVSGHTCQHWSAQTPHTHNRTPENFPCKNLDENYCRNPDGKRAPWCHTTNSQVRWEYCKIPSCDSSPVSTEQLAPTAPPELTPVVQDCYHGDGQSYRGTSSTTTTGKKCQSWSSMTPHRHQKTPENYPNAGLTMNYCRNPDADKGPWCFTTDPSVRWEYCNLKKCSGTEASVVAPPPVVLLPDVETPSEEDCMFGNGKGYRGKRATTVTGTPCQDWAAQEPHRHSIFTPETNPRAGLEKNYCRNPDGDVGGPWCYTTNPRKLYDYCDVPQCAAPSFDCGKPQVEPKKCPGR
Chain of Plasminogen (Homo sapiens) (P00747 581-810 limits assumed): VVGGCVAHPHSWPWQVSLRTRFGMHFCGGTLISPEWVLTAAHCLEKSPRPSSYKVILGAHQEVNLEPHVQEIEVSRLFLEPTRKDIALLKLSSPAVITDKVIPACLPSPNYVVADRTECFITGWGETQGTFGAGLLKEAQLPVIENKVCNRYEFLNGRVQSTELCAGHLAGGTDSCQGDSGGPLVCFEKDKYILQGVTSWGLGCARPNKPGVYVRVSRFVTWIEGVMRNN
Summary of the method: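 Plasmin plus excess lactone (10% final DMSO) was sampled over 2 h into Ts-Gly-Pro-Lys-pNA (157.4 μM) in 0.05 M phosphate, pH 7.8. The slope at 404 nm, relative to an enzyme-only control, gave residual activity. Minutes needed to reach maximal inhibition were reported.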

[7] = biological target: Plasminogen (Homo sapiens) (UniProt P00747); experiment: Substrate binding constant against plasmin
Summary of the method: (§3)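 Competitive substrate assay: lactone (DMSO, final 10% v/v) and chromogenic substrate combined in buffer, enzyme added, absorbance followed to steady state. Turnover-corrected semilog plot gives kobs; I0 vs I0/kobs replot (eq 6) with separately determined Km yields Ki and ka. Where no burst was seen, Ki was estimated from Km(app) replots using 15-s initial velocities. Buffers and substrates as in incubation assay.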

[8] = biological target: Plasminogen (Homo sapiens) (UniProt P00747); experiment: Second order rate constant against plasmin; summary of the method: as §3
[9] = biological target: Plasminogen (Homo sapiens) (UniProt P00747); experiment: Time for which maximum percent inhibition persists was determined against plasmin(625 nM); * =no enzyme activity was recovered over 2 h; type: functional; summary of the method: as §1
[10] = biological target: Plasminogen (Homo sapiens) (UniProt P00747); experiment: Maximum percent inhibition by the compound was determined against plasmin(625 nM); summary of the method: as §1
[11] = biological target: Plasminogen (Homo sapiens) (UniProt P00747); experiment: Acylation rate constant against plasmin; summary of the method: as §3
[12] = biological target: Tissue-type plasminogen activator (Homo sapiens) (UniProt P00750); experiment: Maximum percent inhibition by the compound was determined against Tissue plasminogen activator (19.4 nM); summary of the method: as §1
Chain of Tissue-type plasminogen activator (Homo sapiens) (P00750 36-562 limits assumed): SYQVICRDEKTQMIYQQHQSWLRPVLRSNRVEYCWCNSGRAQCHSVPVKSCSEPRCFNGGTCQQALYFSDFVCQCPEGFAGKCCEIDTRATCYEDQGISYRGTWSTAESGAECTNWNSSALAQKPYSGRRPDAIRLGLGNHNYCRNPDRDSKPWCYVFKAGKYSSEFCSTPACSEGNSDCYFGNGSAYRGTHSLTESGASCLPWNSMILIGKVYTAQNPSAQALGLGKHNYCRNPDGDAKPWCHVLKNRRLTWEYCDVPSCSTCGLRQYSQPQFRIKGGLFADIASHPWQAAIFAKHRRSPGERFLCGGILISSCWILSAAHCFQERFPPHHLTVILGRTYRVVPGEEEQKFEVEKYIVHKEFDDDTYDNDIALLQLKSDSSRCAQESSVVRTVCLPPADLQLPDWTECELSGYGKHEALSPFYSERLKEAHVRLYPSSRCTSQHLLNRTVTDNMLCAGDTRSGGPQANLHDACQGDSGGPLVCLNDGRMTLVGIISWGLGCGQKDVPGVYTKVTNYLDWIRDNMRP

[13] = biological target: Tissue-type plasminogen activator (Homo sapiens) (UniProt P00750); experiment: Time for which maximum percent inhibition persists was determined against Tissue plasminogen activator (19.4 nM); type: functional; summary of the method: as §1
[14] = biological target: Tissue-type plasminogen activator (Homo sapiens) (UniProt P00750); experiment: Time to reach maximum percent inhibition by the compound was determined against Tissue plasminogen activator (19.4 nM); type: functional
Summary of the method: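 Tissue plasminogen activator was exposed to excess lactone (10% final DMSO). Over 2 h, aliquots were diluted into Spectrozyme t-PA (0.2 mM) in Tris-imidazole, I 0.3, pH 8.4. Hydrolysis at 405 nm gave residual activity relative to an enzyme-only control. The time (min) to reach maximal percent inhibition was recorded.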

[15] = biological target: Prothrombin (Homo sapiens) (UniProt P00734); experiment: Time to reach maximum percent inhibition by the compound was determined against thrombin (1.93 nM); type: functional
Summary of the method: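 Thrombin was incubated with excess lactone (DMSO, 10% final). Aliquots over 2 h were diluted into Ts-Gly-Pro-Arg-pNA (75 μM) in 0.05 M phosphate, 0.01 M EDTA, 10 g/L PEG 8000, 10 mg/L aprotinin, pH 8.0, and read at 408 nm against a no-lactone control. Time to maximal inhibition was recorded.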

[16] = biological target: T2, Serine protease 1 (Bos taurus) (UniProt P00760); experiment: Substrate binding constant against trypsin; summary of the method: as §3
T2 sequence (whole entry): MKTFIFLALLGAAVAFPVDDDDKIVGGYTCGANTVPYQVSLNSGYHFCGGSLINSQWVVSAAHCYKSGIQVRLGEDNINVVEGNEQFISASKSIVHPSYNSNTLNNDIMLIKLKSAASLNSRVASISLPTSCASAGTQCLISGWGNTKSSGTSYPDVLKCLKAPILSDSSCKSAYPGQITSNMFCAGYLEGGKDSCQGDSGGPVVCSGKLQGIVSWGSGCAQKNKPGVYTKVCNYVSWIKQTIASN

[17] = biological target: T2, Serine protease 1 (Bos taurus); experiment: Second order rate constant against trypsin; summary of the method: as §3
[18] = biological target: T2, Serine protease 1 (Bos taurus); experiment: Time to reach maximum percent inhibition by the compound was determined against trypsin (14.6 nM); type: functional
Summary of the method: (§4)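 Trypsin was incubated with excess lactone added from DMSO stock (10% final DMSO). Aliquots taken over 2 h were diluted into Z-Val-Gly-Arg-pNA (155 μM) in 0.2 M phosphate, pH 7.2, and read at 404 nm. Activity came from the absorbance slope versus a no-lactone control. Reported are minutes to maximal inhibition and minutes it persisted; ∞ means no recovery within 2 h.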

[19] = biological target: T3, Urokinase-type plasminogen activator (Homo sapiens, UniProt P00749); experiment: Decylation rate constant against Urokinase-type plasminogen activator
[20] = biological target: Prothrombin (Homo sapiens) (UniProt P00734); experiment: Maximum percent inhibition by the compound was determined against thrombin (1.93 nM); summary of the method: as §1
[21] = biological target: T2, Serine protease 1 (Bos taurus); experiment: Acylation rate constant against trypsin; summary of the method: as §3
Serine protease 1 = biological target: T4, Serine protease 1 (Bos taurus, UniProt P00760); experiment: Decylation rate constant against trypsin
T4 sequence (P00760 whole entry): T2 sequence (whole entry)
Summary of the method: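 Trypsin incubated 30–45 min with excess lactone (same I0/E0 as incubation assay). Free inhibitor removed by two 1-h centrifugations at 0 °C. Activity recovery followed at room temperature against an inhibitor-free control carried through the same treatment; kd is the slope of ln remaining activity vs time. Substrate Z-Val-Gly-Arg-pNA 155 µM, 0.2 M phosphate pH 7.2, 404 nm.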

[22] = Ratio of initial inhibitor concentration to initial Chymotrypsinogen concentration
Summary of the method: (§5)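 Ratio I0/E0 of lactone to enzyme in the 2-h incubation assay; lactone added from DMSO stock to buffered enzyme (final 10% DMSO).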

[23] = Ratio of initial inhibitor concentration to initial HNE concentration; summary of the method: as §5
[24] = Ratio of initial inhibitor concentration to initial Plasmin concentration; summary of the method: as §5
[25] = Ratio of initial inhibitor concentration to initial t-PA concentration; summary of the method: as §5
[26] = Ratio of initial inhibitor concentration to initial thrombin concentration; summary of the method: as §5
[27] = Ratio of initial inhibitor concentration to initial trypsin concentration; summary of the method: as §5
[28] = Ratio of initial inhibitor concentration to initial urokinase concentration; summary of the method: as §5
[29] = biological target: T3, Urokinase-type plasminogen activator
[30] = biological target: T3, Urokinase-type plasminogen activator; remark: listed apart in the source
[31] = biological target: T3, Urokinase-type plasminogen activator; remark: listed apart in the source
[32] = biological target: T1, Neutrophil elastase (Homo sapiens); experiment: Maximum percent inhibition by the compound was determined against human neutrophil elastase (HNE); summary of the method: as §1
[33] = biological target: T1, Neutrophil elastase (Homo sapiens); experiment: Time for which maximum percent inhibition persists was determined against human neutrophil elastase (HNE); type: functional; summary of the method: as §1
[34] = biological target: T1, Neutrophil elastase (Homo sapiens); experiment: Time to reach maximum percent inhibition by the compound was determined against human neutrophil elastase (HNE); type: functional; summary of the method: as §2
[35] = biological target: Plasminogen (Homo sapiens) (UniProt P00747); experiment: Time for which maximum percent inhibition persists was determined against plasmin; type: functional; summary of the method: as §1
[36] = biological target: Prothrombin (Homo sapiens) (UniProt P00734); experiment: Time for which maximum percent inhibition persists was determined against thrombin (1.93 nM); type: functional; summary of the method: as §1
[37] = biological target: T2, Serine protease 1 (Bos taurus); experiment: Time for which maximum percent inhibition persists was determined against trypsin (14.6 nM); type: functional; summary of the method: as §4
[38] = biological target: T2, Serine protease 1 (Bos taurus); experiment: Maximum percent inhibition by the compound was determined against trypsin (14.6 nM); summary of the method: as §1
[39] = biological target: T3, Urokinase-type plasminogen activator; experiment: Time for which maximum percent inhibition persists was determined against Urokinase-type plasminogen activator e (300 nM); * =no enzyme activity was recovered over 2 h; type: functional

| Structure (SMILES) | TIME [1] [h] | TIME [2] [h] | inhibition [3] [%] | TIME [6] [h] | inhibition [10] [%] | inhibition [12] [%] | TIME [13] [h] | TIME [14] [h] | TIME [15] [h] | Ks [16] [µM] | Rate [17] [ka/Ks] | TIME [18] [h] | inhibition [20] [%] | Ka [21] [min⁻¹] | Ratio [22] [Io/Eo] | Ratio [23] [Io/Eo] | Ratio [24] [Io/Eo] | Ratio [25] [Io/Eo] | Ratio [26] [Io/Eo] | Ratio [27] [Io/Eo] | also measured |
| --- | --- | --- | --- | --- | --- | --- | --- | --- | --- | --- | --- | --- | --- | --- | --- | --- | --- | --- | --- | --- | --- |
| C=C1CC(c2ccc(NC(=N)N)cc2)CC(=O)O1 (centres undefined) | 0.75 | 0 | 34 | 0 | 79 | 24 | 0.5 | 0.25 | 0.25 | 9.4 | 10 | 0.333 | 40 | 91 | 118 | 36 | 16 | 100 | 518 | 86 | inhibition [4]: 27%; TIME [5]: 0.5 h; Ks [7]: 63.7 µM; Rate [8]: 1.5 ka/Ks; TIME [9]: No enzyme activity; Ka [11]: 97 min⁻¹; Kd [19]: 0.00015 s⁻¹; Kd (Serine protease 1): 3.3e-05 s⁻¹; Ratio [28]: 50 Io/Eo; Ks [29]: 0.12 µM; Rate [30]: 2 ka/Ks; Ka [31]: 0.24 min⁻¹ |
| C=C1CCC(c2ccc(NC(=N)N)cc2)C(=O)O1 (centres undefined) | 0 | 0.75 | 58 | 0 | 99 | 29 | 0 | 0 | 0 | 0.23 | 62 | 0 | 7 | 14 | 118 | 36 | 16 | 100 | 518 | 86 | inhibition [32]: 22%; TIME [33]: 0 h; TIME [34]: 0.25 h; TIME [35]: 0 h; TIME [36]: 0 h; TIME [37]: 0.75 h; inhibition [38]: 97%; TIME [39]: No enzyme activity; Ratio [28]: 50 Io/Eo; Ks [29]: 0.33 µM; Rate [30]: 1180 ka/Ks; Ka [31]: 391 min⁻¹ |
